Experiments:
[1] = Antioxidant activity assessed as hydrogen peroxide scavenging activity at 100 ug/ml relative to control; type: functional
[2] = target: T1, Prostaglandin G/H synthase 2 (Homo sapiens) (UniProt P35354); assay: Inhibition of COX2 (unknown origin) at 10 umol/l by ELISA relative to control
T1 sequence (whole entry): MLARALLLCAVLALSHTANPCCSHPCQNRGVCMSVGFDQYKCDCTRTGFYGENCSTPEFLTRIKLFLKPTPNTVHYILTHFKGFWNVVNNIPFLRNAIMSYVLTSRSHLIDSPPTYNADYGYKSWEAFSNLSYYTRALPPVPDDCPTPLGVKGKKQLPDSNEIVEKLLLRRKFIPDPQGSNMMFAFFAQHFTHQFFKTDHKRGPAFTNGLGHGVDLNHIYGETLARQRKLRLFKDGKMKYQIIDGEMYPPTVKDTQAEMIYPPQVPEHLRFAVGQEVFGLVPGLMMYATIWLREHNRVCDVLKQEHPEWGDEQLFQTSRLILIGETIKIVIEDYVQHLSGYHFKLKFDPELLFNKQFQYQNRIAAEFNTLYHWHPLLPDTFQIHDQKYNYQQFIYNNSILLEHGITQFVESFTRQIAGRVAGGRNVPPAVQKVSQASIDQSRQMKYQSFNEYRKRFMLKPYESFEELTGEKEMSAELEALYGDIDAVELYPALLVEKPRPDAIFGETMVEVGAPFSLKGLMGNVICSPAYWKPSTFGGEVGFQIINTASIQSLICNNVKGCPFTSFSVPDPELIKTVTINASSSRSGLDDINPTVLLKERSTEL

Mus musculus [3] = assay: Antiinflammatory activity in para-xylene-induced mouse model of ear swelling assessed as edema at 100 mg/kg, ip (reference value: 8.70 +/- 0.90 mg); type: functional
In short: (§1)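 Mouse ear swelling induced by para-xylene. Dosing was 100 mg/kg intraperitoneal with DMSO as vehicle, and the vehicle group was also given 100. Each group had 5 mice. Edema was recorded in mg as mean ± S.D., and the inhibition rate (%) was taken relative to the vehicle group. Indomethacin at 100 mg/kg served as the reference.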

Mus musculus [4] = assay: Antiinflammatory activity in para-xylene-induced mouse model of ear swelling assessed as inhibition in swelling rate at 100 mg/kg, ip relative to control; type: functional; in short: as §1
Mus musculus [5] = assay: Antiinflammatory activity in para-xylene-induced mouse model of ear swelling assessed as inhibition in swelling rate at 100 mg/kg, po treated for 1 hr followed by xylene addition relative to control; type: functional
In short: (§2)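 Mouse ear edema induced by para-xylene. A single oral dose of 100 mg/kg was given at set intervals (1, 2, 3, 4, 5 or 24 h) before xylene was applied. Each group had 5 mice. The inhibition rate (%) was taken relative to the vehicle group. Indomethacin at 100 mg/kg served as the reference.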

Mus musculus [6] = assay: Antiinflammatory activity in para-xylene-induced mouse model of ear swelling assessed as inhibition in swelling rate at 100 mg/kg, po treated for 2 hrs followed by xylene addition relative to control; type: functional; in short: as §2
Mus musculus [7] = assay: Antiinflammatory activity in para-xylene-induced mouse model of ear swelling assessed as inhibition in swelling rate at 100 mg/kg, po treated for 3 hrs followed by xylene addition relative to control; type: functional; in short: as §2
Mus musculus [8] = assay: Antiinflammatory activity in para-xylene-induced mouse model of ear swelling assessed as inhibition in swelling rate at 100 mg/kg, po treated for 4 hrs followed by xylene addition relative to control; type: functional; in short: as §2
Mus musculus [9] = assay: Antiinflammatory activity in para-xylene-induced mouse model of ear swelling assessed as inhibition in swelling rate at 100 mg/kg, po treated for 5 hrs followed by xylene addition relative to control; type: functional; in short: as §2
Mus musculus [10] = assay: Antiinflammatory activity in para-xylene-induced mouse model of ear swelling assessed as inhibition in swelling rate at 100 mg/kg, po treated for 24 hrs followed by xylene addition relative to control; type: functional; in short: as §2
Mus musculus [11] = assay: Antiinflammatory activity in para-xylene-induced mouse model of ear swelling assessed as inhibition in swelling rate at 50 mg/kg, po treated for 2 hrs followed by xylene addition relative to control; type: functional
In short: (§3)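 Mouse ear edema induced by para-xylene. Oral doses were 25, 50 or 100 mg/kg, given 2 h before xylene was applied. Each group had 5 mice. The inhibition rate (%) was taken relative to the vehicle group, with indomethacin as the positive control.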

Mus musculus [12] = assay: Antiinflammatory activity in para-xylene-induced mouse model of ear swelling assessed as inhibition in swelling rate at 25 mg/kg, po treated for 2 hrs followed by xylene addition relative to control; type: functional; in short: as §3
[13] = Antioxidant activity assessed as ABTS radical scavenging activity by spectrophotometric analysis; type: functional
In short: (§4)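 Radical scavenging by ABTS, DPPH or hydroxyl radical, read spectrophotometrically. Activity was calculated from the percentage decrease in absorbance, with resveratrol as the positive control. Values are given with the standard deviation (SD).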

[14] = Antioxidant activity assessed as DPPH radical scavenging activity by spectrophotometric analysis; type: functional; in short: as §4
[15] = Antioxidant activity assessed as hydroxyl radical scavenging activity by spectrophotometric analysis; type: functional; in short: as §4

C/C(=N\c1ccc([N+](=O)[O-])cc1)N1N=C(c2ccc(-c3ccccc3)cc2)OC1c1ccccc1O (stereo not given)
Activity [1]: < 51.2%

Cc1cccc(-c2nnc(COc3ccc(/C=N/Nc4nc5ccccc5s4)cc3)o2)c1
inhibition [2]: 35%

COc1ccc2c(c1)c(CC(=O)O)c(C)n2C(=O)c1ccc(Cl)cc1 [INDOMETHACIN]
Activity (Mus musculus [3]): 5.15 mg
inhibition in vivo at 100 mg/kg (Mus musculus [4]): 43.6%
inhibition in vivo at 100 mg/kg (Mus musculus [5]): 25.3%
inhibition in vivo at 100 mg/kg (Mus musculus [6]): 52.3 to 58.3%
inhibition in vivo at 100 mg/kg (Mus musculus [7]): 46.1%
inhibition in vivo at 100 mg/kg (Mus musculus [8]): 30.4%
inhibition in vivo at 100 mg/kg (Mus musculus [9]): 19.2%
inhibition in vivo at 100 mg/kg (Mus musculus [10]): 12.5%
inhibition in vivo at 50 mg/kg (Mus musculus [11]): 25.9%
inhibition in vivo at 25 mg/kg (Mus musculus [12]): 19.1%

Oc1ccc(/C=C/c2cc(O)cc(O)c2)cc1 [RESVERATROL]
IC50 [13]: 1420 µM
IC50 [14]: 990 µM
IC50 [15]: 370000 µM

Source: ChEMBL document CHEMBL4622871, “Synthesis, biological evaluation of benzothiazole derivatives bearing a 1,3,4-oxadiazole moiety as potential anti-oxidant and anti-inflammatory agents” (Bioorg Med Chem Lett, 2020)
